Measurements gathered from unrelated publications.
Cell line: A549
Effect on: cell growth or viability

Compound	assay	setting	measurement	value
COC(C)(C)CCC[C@](C)(O)[C@H]1CC[C@]2(C)[C@@H]1[C@H](O)C[C@@H]1[C@@]3(C)CC[C@H](O)C(C)(C)[C@@H]3CC[C@]12C	MTT	72 h	IC80	35.9 µM
COc1cc([C@@H]2c3cc4c(cc3[C@@H](O[C@@H]3O[C@@H]5CO[C@@H](C)O[C@H]5[C@H](O)[C@H]3O)[C@H]3COC(=O)[C@H]23)OCO4)cc(OC)c1O	MTT	72 h	IC50	2 µM
CN1C[C@H](C(=O)N[C@]2(C)O[C@@]3(O)[C@@H]4CCCN4C(=O)[C@H](Cc4ccccc4)N3C2=O)C[C@@H]2c3cccc4[nH]cc(c34)C[C@H]21	MTT	72 h	EC50	43 µM
O=C(/C=C/c1ccc2c(ccn2S(=O)(=O)c2ccccc2)c1)NO	SRB	48 h	GI50	1 µM
O=C(CN1C(=O)/C(=C/c2ccc(C(F)(F)F)cc2)SC1=S)Nc1ccccc1	MTT	10 µM	inhibition	27.8%
CS(=O)(=O)CCNCc1ccc(-c2ccc3ncnc(Nc4ccc(OCc5cccc(F)c5)c(Cl)c4)c3c2)o1	MTT	72 h	EC50	67 µM
CCN(CC)CCNC(=O)c1c(C)[nH]c(/C=C2\C(=O)Nc3ccc(F)cc32)c1C	–	30 µM	inhibition	85.7%
CC1=C(C(=O)OC(C)C)C(c2cccc([N+](=O)[O-])c2)C(C(=O)OC2CN(C(c3ccccc3)c3ccccc3)C2)=C(N)N1 (stereo not drawn)	CCK-8	100 µM, 72 h	viability	< 50%
CC(C)c1ccc(/C=C2\SC(=S)N(CC(=O)Nc3ccccc3)C2=O)cc1	MTT	10 µM	inhibition	22.5%
COC(=O)C1=C(C)NC(C)=C(C(=O)OCCN(C)Cc2ccccc2)C1c1cccc([N+](=O)[O-])c1 (stereo not drawn)	CCK-8	100 µM, 72 h	viability	< 50%
COc1cccc2c1C(=O)c1c(O)c3c(c(O)c1C2=O)C[C@@](O)(C(=O)CO)C[C@@H]3O[C@H]1C[C@H](N)[C@H](O)[C@H](C)O1	MTT	72 h	GI50	5.66 µM
COc1cccc(NC(=O)CN2C(=O)/C(=C/C3CC3)SC2=S)c1	MTT	10 µM	inhibition	17.2%
CCn1cc(C(=O)O)c(=O)c2cc(F)c(N3CCNCC3)cc21	SRB	48 h	GI50	> 80 µg/mL
O=C(CN1C(=O)/C(=C/c2cccc(O)c2)SC1=S)Nc1ccccc1	MTT	10 µM	inhibition	14.5%
Cn1c(=O)c(NN=C2C(=O)Nc3ccc(F)cc32)nc2ccccc21	–	30 µM	inhibition	53.2%
O=C(CN1C(=O)/C(=C/c2ccc(F)cc2)SC1=S)Nc1ccccc1	MTT	10 µM	inhibition	27.6%
CC(C)=CCC[C@](C)(O)[C@H]1CC[C@]2(C)[C@@H]1[C@H](O)C[C@@H]1[C@@]3(C)CC[C@H](O[C@@H]4O[C@H](CO)[C@@H](O)[C@H](O)[C@H]4O[C@@H]4O[C@H](CO)[C@@H](O)[C@H](O)[C@H]4O)C(C)(C)[C@@H]3CC[C@]12C	MTT	72 h	IC20	> 100 µM
COc1ccc2c(c1)C(=NNc1nnc(Cc3ccccc3)c3ccccc13)C(=O)N2	–	30 µM	inhibition	13.5%
O=C(CN1C(=O)/C(=C/c2ccccc2)SC1=S)Nc1ccccc1	MTT	10 µM	inhibition	43.3%
Cn1c(=O)c(NN=C2C(=O)Nc3ccc(Cl)cc32)nc2ccccc21	–	30 µM	inhibition	27.1%
C[C@]12CC[C@@H]3c4ccc(O)cc4CC[C@H]3[C@@H]1CC[C@@H]2O	ATP luminescence	72 h	EC90	56.1 µM
